Measured values from different studies.
Lines come from different studies, so protocols differ.
Target: Serine/threonine-protein kinase PAK 4 (PAK4, Homo sapiens, UniProt O96013)

CS(=O)(=O)c1cc(C2(NC(=O)c3cncc4c3cnn4-c3ccc(F)cc3)CC2)ccn1
remaining binding (cell-free assay; competition with immobilised ligand; 1 µM): 100%

O=C(NCC1CCOCC1)c1n[nH]cc1NC(=O)c1c(F)cccc1F
remaining binding (binding; competition with immobilised ligand; 1 µM): 99%

O=C(NCCCN1CCOCC1)c1ccc(Nc2ncc(Cl)c(-c3ccc(Cl)s3)n2)cc1
remaining binding (binding; competition with immobilised ligand; 1 µM): 89%

CCN1CCN(Cc2ccc(C(=O)Nc3ccc(C)c(Oc4ccc5c(c4)CC(=O)N5)c3)cc2C(F)(F)F)CC1
remaining binding (binding; competition with immobilised ligand; 1 µM): 100%

CN(c1nccc(-c2cnn3ncccc23)n1)C1CC1
remaining binding (binding; 1 µM): 100%

CS(=O)(=O)NCC[C@H](NC(=O)c1cncc2c1cnn2-c1ccc(F)cc1)c1ccnc(S(C)(=O)=O)c1
remaining binding (cell-free assay; competition with immobilised ligand; 1 µM): 100%

c1cncc(-c2cccc(Nc3nccc(NC4CCCCC4)n3)c2)c1
remaining binding (binding; competition with immobilised ligand; 10 µM): 83%

Nc1ncc2c(n1)-c1c([nH]c3ccc(C#CC4CC4)cc13)CCCC2
remaining binding (binding; competition with immobilised ligand; 1 µM): 76%

C[C@@H]1CN(c2ccc3ncc(-c4ccc5[nH]nc(C6CC6)c5c4)n3n2)C[C@H](C)O1
remaining binding (binding; competition with immobilised ligand; 50 nM): 90%

CNC(=O)Nc1ccc2c(c1)[C@@]1(CC2)OC(=O)N(CC(=O)N(Cc2ccc(F)cc2)[C@@H](C)C(F)(F)F)C1=O
remaining binding (cell-free assay; competition with immobilised ligand; 1 µM): 95%

C[C@@H](c1ccc(-n2cnc3c(N)ncnc32)cc1)N1CCc2nn(C)c(Cc3ccccc3)c2C1=O
remaining binding (binding; competition with immobilised ligand; 0.1 µM): 100%

C[C@@H]1CCN(c2nccc(-c3cnn4ncccc34)n2)C1
remaining binding (binding; 1 µM): 100%

O=C(N1CCS(=O)(=O)CC1)N1C[C@H](c2ccc(OC(F)(F)F)cc2)C[C@H](c2nc(C3CC3)no2)C1
remaining binding (cell-free assay; competition with immobilised ligand; 1 µM): 100%

O=C(NCCCN1CCOCC1)c1ccc(Nc2nccc(-c3cc4ccccc4s3)n2)cc1
remaining binding (binding; competition with immobilised ligand; 1 µM): 91%

CCC(=N\O)/C(C)=C/c1ccc(F)cc1
remaining binding (cell-free assay; competition with immobilised ligand; 1 µM): 100%

COc1ccnn2ncc(-c3ccnc(N(C)C)n3)c12
remaining binding (binding; 1 µM): 85%

COc1ncc2cc3ccccc3nc2c1C#N
remaining binding (cell-free assay; competition with immobilised ligand; 5 µM): 97%

N[C@@H]1CCN(c2nccc(-c3cnn4ncccc34)n2)C1
remaining binding (binding; 1 µM): 100%

Cc1nc(C2CCN(C(=O)c3ccc(OC(F)(F)F)cc3N)CC2)c2ncc(N3CCN(C)CC3)cc2n1
remaining binding (cell-free assay; competition with immobilised ligand; 1 µM): 100%

CN(CCCC(F)(F)F)c1nccc(-c2cnn3ncccc23)n1
remaining binding (binding; 1 µM): 100%

Cc1cnc(Nc2ccc(C(=O)N3CCC(N4CCCC4)CC3)cc2)nc1-c1cc2ccccc2s1
remaining binding (binding; competition with immobilised ligand; 1 µM): 70%

Cc1cnn2ncc(-c3ccnc(N(C)C)n3)c2c1
remaining binding (binding; 1 µM): 100%

CNC(=O)[C@@H]1CC[C@@H](n2c(-c3ccc4cnccc4c3)nc3ccc(C(=O)NCc4cccc(C(N)=O)c4)cc32)C1
remaining binding (binding; competition with immobilised ligand; 1 µM): 100%

C[C@@H](c1cccc(C#N)c1)n1cc(Cl)cc(C(N)=O)c1=N
remaining binding (cell-free assay; competition with immobilised ligand; 1 µM): 100%

CC1CCCN1c1nccc(-c2cnn3ncccc23)n1 (stereo not shown)
remaining binding (binding; 1 µM): 100%
